According to ChEMBL document CHEMBL1821619 (Bioorg Med Chem Lett, 2011):

What was measured:
CYP3A4 = CYP3A4 (Homo sapiens, UniProt P08684); experiment: Inhibition of CYP3A4 at 1 uM; type: ADME
Summary of the method: (§1)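 Compounds were incubated at 37 ± 0.5 °C with agitation with human recombinant CYP isoforms, isoform-selective fluorescent substrates and an NADPH-generating system.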

CYP2D6 = CYP2D6 (Homo sapiens, UniProt P10635); experiment: Inhibition of CYP2D6 at 1 uM; type: ADME; summary of the method: as §1
CYP2C9 = CYP2C9 (Homo sapiens, UniProt P11712); experiment: Inhibition of CYP2C9 at 1 uM; type: ADME; summary of the method: as §1
Histamine H3 receptor [1] = molecular target: Histamine H3 receptor (Homo sapiens, UniProt Q9Y5N1); experiment: Displacement of [125I]Iodoproxyfan from recombinant human histamine H3 receptor expressed in HEK293 cells after 60 mins; type: cell-based
Mus musculus = experiment: Inverse agonist activity at histamine H3 receptor in po dosed Swiss mouse assessed as brain N-tele-methylhistamine level measured after 90 mins by enzyme immunoassay; type: functional; conditions: 1.5 h
Summary of the method: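 Compounds were given orally to at least 6 male Swiss mice per dose. Brain N-tele-methylhistamine was measured by enzyme immunoassay 90 min after dosing. Intrinsic activity was scaled to ciproxifan as the reference full inverse agonist. ED50 is given as mean ± SEM.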

Histamine H3 receptor [2] = molecular target: Histamine H3 receptor (Mus musculus, UniProt P58406); experiment: Displacement of [125I]Iodoproxyfan from mouse brain cortex histamine H3 receptor after 60 mins; type: tissue-based
Summary of the method: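 Competition binding used [125I]-iodoproxyfan against human recombinant H3R and native mouse brain cortex H3R. Ki values are means of at least two experiments run in duplicate or triplicate, reported as mean ± SEM.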

Cytochrome P450 3A4 = Cytochrome P450 3A4 (Homo sapiens, UniProt P08684); experiment: Inhibition of CYP3A4; type: ADME; summary of the method: as §1
Cytochrome P450 2C9 = Cytochrome P450 2C9 (Homo sapiens, UniProt P11712); experiment: Inhibition of CYP2C9; type: ADME; summary of the method: as §1
Cytochrome P450 2D6 = Cytochrome P450 2D6 (Homo sapiens, UniProt P10635); experiment: Inhibition of CYP2D6; type: ADME; summary of the method: as §1
hERG (KCNH2) [3] = molecular target: T1, hERG (KCNH2) (Homo sapiens, UniProt Q12809); experiment: Inhibition of human ERG expressed in HEK293 cells at 10 uM by patch clamp assay; type: cell-based; conditions: HEK293 cells expressing human ERG
hERG (KCNH2) [4] = molecular target: T1, hERG (KCNH2); experiment: Inhibition of human ERG expressed in HEK293 cells at 1 uM by patch clamp assay; type: cell-based; conditions: HEK293 cells expressing human ERG
[5] = AUC (0 to 8 hrs) in Swiss mouse plasma at 10 mg/kg, po by LC-MS/MS; type: ADME, organism-based; parameters: time < 8 hr, dose 10 mg/kg, route oral
Summary of the method: (§2)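 Male Swiss mice received a single 10 mg/kg oral dose. Compound was quantified in plasma and brain tissue by LC-MS/MS over 8 h, and AUC0-8h was derived. Data are mean ± SEM of 3 mice.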

[6] = AUC (0 to 8 hrs) in Swiss mouse brain at 10 mg/kg, po by LC-MS/MS; type: ADME, organism-based; parameters: time < 8 hr, dose 10 mg/kg, route oral; summary of the method: as §2
Liver microsomes = experiment: Metabolic stability in human liver microsomes at 100 nM upto 250 mins by LC-MS/MS; type: ADME, Microsome; conditions: 0.1 µM
Summary of the method: (§3)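 Compound at 100 nM was incubated with pooled human or mouse liver microsomes (0.5 mg/mL protein) plus NADP. Remaining compound was followed over time by LC-MS/MS.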

[7] = Ratio of AUC (0 to 8 hrs) in Swiss mouse brain to AUC (0 to 8 hrs) in Swiss mouse plasma at 10 mg/kg, po by LC-MS/MS; type: ADME, organism-based; parameters: dose 10 mg/kg, route oral; conditions: brain and plasma, read-out: Ratio AUC
Summary of the method: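 Male Swiss mice given single 10 mg/kg oral dose; plasma and brain tissue sampled over 0–8 h and drug quantified by LC-MS/MS; AUC0-8h computed for each matrix, ratio brain to plasma; mean ± SEM of 3 mice.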

Liver = experiment: Metabolic stability in mouse liver microsomes at 100 nM upto 250 mins by LC-MS/MS; type: ADME, Microsome; conditions: 0.1 µM; summary of the method: as §3
[8] = Tmax in Swiss mouse brain at 10 mg/kg, po by LC-MS/MS; type: ADME, organism-based; parameters: dose 10 mg/kg, route oral
[9] = AUC (0 to 3 hrs) in Swiss mouse brain at 10 mg/kg, po by LC-MS/MS; type: ADME, organism-based; parameters: time < 3 hr, dose 10 mg/kg, route oral
[10] = Tmax in Swiss mouse plasma at 10 mg/kg, po by LC-MS/MS; type: ADME, organism-based; parameters: dose 10 mg/kg, route oral
[11] = AUC (0 to 3 hrs) in Swiss mouse plasma at 10 mg/kg, po by LC-MS/MS; type: ADME, organism-based; parameters: time < 3 hr, dose 10 mg/kg, route oral

Sequence of Histamine H3 receptor (Homo sapiens, UniProt Q9Y5N1) (Q9Y5N1 whole entry): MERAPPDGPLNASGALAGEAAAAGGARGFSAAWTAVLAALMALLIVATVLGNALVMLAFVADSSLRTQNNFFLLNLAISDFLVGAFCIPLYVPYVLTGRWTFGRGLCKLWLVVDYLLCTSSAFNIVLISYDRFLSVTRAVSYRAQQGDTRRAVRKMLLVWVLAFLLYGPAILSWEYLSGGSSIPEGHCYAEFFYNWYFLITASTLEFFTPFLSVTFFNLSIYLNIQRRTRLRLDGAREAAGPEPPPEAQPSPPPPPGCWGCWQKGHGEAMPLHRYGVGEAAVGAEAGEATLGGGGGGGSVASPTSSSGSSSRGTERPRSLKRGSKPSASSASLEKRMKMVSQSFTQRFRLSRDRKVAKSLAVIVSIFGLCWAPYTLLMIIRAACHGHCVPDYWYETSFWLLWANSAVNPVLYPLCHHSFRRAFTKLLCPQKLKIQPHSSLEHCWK
Sequence of Histamine H3 receptor (Mus musculus, UniProt P58406) (P58406 whole entry): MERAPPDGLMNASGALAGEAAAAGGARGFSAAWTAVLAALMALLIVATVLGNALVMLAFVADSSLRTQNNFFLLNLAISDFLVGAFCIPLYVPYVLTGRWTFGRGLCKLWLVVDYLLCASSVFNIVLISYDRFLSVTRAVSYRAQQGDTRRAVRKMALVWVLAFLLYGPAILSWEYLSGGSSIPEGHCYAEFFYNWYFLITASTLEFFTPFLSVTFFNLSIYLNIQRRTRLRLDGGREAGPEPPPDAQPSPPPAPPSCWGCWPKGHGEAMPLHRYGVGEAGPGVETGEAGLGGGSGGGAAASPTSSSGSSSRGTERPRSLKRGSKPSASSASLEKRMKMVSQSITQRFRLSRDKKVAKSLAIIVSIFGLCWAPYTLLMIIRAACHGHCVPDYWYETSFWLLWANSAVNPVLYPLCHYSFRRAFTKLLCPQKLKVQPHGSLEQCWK
T1 sequence (Q12809 whole entry): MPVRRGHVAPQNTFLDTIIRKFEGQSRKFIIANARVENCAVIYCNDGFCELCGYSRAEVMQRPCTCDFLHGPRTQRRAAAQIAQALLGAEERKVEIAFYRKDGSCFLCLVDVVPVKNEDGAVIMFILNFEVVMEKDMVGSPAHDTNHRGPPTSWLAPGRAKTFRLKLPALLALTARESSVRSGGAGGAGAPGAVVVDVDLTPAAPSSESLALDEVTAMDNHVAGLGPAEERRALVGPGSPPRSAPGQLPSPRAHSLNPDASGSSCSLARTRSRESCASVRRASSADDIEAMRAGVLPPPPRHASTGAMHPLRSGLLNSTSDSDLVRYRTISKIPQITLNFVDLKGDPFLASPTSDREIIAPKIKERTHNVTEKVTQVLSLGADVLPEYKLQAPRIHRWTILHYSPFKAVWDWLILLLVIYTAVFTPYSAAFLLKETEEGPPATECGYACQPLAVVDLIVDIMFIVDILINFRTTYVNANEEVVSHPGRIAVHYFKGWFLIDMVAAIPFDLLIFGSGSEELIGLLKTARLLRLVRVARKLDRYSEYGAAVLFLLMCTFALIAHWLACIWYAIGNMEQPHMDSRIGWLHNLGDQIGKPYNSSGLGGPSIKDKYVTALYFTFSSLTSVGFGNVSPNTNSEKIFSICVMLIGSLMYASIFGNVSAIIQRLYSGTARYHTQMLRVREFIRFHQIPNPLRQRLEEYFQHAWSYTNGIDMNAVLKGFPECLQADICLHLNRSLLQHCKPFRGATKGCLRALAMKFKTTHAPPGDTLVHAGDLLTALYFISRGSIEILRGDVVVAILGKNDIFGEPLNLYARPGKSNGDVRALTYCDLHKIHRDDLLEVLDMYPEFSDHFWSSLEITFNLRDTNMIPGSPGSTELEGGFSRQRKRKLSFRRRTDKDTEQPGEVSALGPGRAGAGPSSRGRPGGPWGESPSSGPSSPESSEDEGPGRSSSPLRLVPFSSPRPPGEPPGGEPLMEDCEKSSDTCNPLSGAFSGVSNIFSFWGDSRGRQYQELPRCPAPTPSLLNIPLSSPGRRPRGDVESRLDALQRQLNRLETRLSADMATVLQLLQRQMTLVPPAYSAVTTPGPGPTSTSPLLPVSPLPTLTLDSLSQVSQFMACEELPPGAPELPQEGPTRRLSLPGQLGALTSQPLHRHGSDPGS
Sequence of Cytochrome P450 2C9 (P11712 whole entry): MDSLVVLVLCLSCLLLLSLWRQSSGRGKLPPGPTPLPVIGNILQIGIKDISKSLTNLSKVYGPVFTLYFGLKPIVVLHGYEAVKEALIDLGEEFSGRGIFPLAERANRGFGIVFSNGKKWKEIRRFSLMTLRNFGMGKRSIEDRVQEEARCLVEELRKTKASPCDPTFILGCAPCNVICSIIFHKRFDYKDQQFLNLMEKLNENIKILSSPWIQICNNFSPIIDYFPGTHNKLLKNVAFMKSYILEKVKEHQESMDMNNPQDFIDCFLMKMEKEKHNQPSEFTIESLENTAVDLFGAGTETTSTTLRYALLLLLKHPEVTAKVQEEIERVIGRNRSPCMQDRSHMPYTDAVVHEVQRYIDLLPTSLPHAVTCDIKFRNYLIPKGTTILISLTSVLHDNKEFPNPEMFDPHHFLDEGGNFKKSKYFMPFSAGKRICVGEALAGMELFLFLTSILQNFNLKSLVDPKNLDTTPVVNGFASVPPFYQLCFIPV
Sequence of CYP2C9 (P11712 whole entry): as above
Sequence of Cytochrome P450 3A4 (P08684 whole entry): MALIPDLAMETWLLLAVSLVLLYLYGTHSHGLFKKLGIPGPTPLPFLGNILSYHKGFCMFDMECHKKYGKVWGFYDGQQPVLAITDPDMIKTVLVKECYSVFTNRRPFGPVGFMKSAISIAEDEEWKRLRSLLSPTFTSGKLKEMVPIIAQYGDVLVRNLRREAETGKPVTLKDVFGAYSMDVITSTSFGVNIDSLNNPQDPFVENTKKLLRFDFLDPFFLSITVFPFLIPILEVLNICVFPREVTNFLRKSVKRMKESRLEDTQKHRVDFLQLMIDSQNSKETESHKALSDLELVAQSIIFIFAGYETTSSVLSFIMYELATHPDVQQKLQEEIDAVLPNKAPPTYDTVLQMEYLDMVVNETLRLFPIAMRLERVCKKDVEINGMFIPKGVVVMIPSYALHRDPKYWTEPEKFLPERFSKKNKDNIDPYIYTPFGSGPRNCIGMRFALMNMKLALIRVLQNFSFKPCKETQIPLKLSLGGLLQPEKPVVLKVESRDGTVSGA
Sequence of CYP3A4 (P08684 whole entry, canonical isoform): as the sequence (P08684 whole entry) above
Sequence of CYP2D6 (P10635 whole entry): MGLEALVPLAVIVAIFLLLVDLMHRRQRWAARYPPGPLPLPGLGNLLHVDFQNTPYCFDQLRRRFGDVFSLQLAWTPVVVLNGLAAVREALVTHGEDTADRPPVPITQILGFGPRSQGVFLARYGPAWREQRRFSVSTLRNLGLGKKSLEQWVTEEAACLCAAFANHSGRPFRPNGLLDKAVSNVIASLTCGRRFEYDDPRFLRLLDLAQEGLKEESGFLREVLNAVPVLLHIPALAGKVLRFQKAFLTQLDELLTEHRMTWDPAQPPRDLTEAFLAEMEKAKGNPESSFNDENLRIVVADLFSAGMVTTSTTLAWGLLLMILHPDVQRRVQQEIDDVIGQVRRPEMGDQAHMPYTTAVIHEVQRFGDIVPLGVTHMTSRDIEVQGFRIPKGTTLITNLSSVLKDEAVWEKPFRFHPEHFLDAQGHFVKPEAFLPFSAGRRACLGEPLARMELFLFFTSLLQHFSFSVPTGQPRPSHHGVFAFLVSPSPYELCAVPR
Sequence of Cytochrome P450 2D6 (P10635 whole entry): as above

SMILES | inhibition at 1 µM (CYP3A4) | inhibition at 1 µM (CYP2D6) | inhibition at 1 µM (CYP2C9) | Ki (Histamine H3 receptor [1]) | Ki (Histamine H3 receptor [2]) | IC50 (Cytochrome P450 2C9) | also measured
O=C1CCC(c2ccc(OCCCN3CCCCC3)cc2)CC1 | 4.1% | 3.8% | 21.4% | 1.7 nM | – | – | –
CN(C)[C@H]1CC[C@@H](c2ccc(OCCCN3CCCCC3)cc2)CC1 | – | – | – | – | 0.28 nM | 11300 nM | ED50 (Mus musculus): 3.7 mg/kg; IC50 (Cytochrome P450 3A4): 50000 nM; IC50 (Cytochrome P450 2D6): > 100000 nM
CN(C)[C@H]1CC[C@H](c2ccc(OCCCN3CCCCC3)cc2)CC1 | – | – | – | – | 0.52 nM | 40700 nM | ED50 (Mus musculus): 3.7 mg/kg; IC50 (Cytochrome P450 3A4): 42600 nM; IC50 (Cytochrome P450 2D6): > 100000 nM
c1cc([C@H]2CC[C@@H](N3CCC3)CC2)ccc1OCCCN1CCCCC1 | – | – | – | 0.34 nM | – | – | –
c1cc([C@H]2CC[C@H](N3CCC3)CC2)ccc1OCCCN1CCCCC1 | 4.2% | 0.8% | -12.1% | 0.25 nM | 1.6 nM | – | ED50 (Mus musculus): 2.8 mg/kg; inhibition at 10 µM (hERG (KCNH2) [3]): 41%
c1cc([C@H]2CC[C@@H](N3CCCC3)CC2)ccc1OCCCN1CCCCC1 | – | – | – | 0.33 nM | 1 nM | 22300 nM | inhibition at 1 µM (hERG (KCNH2) [4]): 11%; IC50 (Cytochrome P450 3A4): 41700 nM; inhibition at 10 µM (hERG (KCNH2) [3]): 15%; IC50 (Cytochrome P450 2D6): > 100000 nM
c1cc([C@H]2CC[C@H](N3CCCC3)CC2)ccc1OCCCN1CCCCC1 | – | – | – | 0.25 nM | 0.33 nM | 15300 nM | inhibition at 1 µM (hERG (KCNH2) [4]): 14%; ED50 (Mus musculus): 3 mg/kg; inhibition at 10 µM (hERG (KCNH2) [3]): 22%; IC50 (Cytochrome P450 2D6): > 100000 nM
c1cc([C@H]2CC[C@H](N3CCCCC3)CC2)ccc1OCCCN1CCCCC1 | 5.2% | 1.4% | 33.5% | 0.64 nM | 1 nM | – | inhibition at 1 µM (hERG (KCNH2) [4]): 42%; ED50 (Mus musculus): 4.2 mg/kg
CC1CCN([C@H]2CC[C@@H](c3ccc(OCCCN4CCCCC4)cc3)CC2)CC1 | 26.1% | -7.8% | 52.9% | 0.56 nM | – | – | –
CN1CCN([C@H]2CC[C@@H](c3ccc(OCCCN4CCCCC4)cc3)CC2)CC1 | – | – | – | 0.92 nM | – | – | –
CN1CCN([C@H]2CC[C@H](c3ccc(OCCCN4CCCCC4)cc3)CC2)CC1 | 20.9% | 3.4% | 3.4% | 0.32 nM | 2.3 nM | – | –
c1cc([C@H]2CC[C@@H](N3CCOCC3)CC2)ccc1OCCCN1CCCCC1 | – | – | – | 0.67 nM | – | – | –
c1cc([C@H]2CC[C@H](N3CCOCC3)CC2)ccc1OCCCN1CCCCC1 | – | – | – | 0.41 nM | 1.6 nM | 44000 nM | AUC(0-t) at 8 h [5]: 2110 ng·h/mL; ED50 (Mus musculus): 1.3 mg/kg; AUC(0-t) at 8 h [6]: 15600 ng·h/mL; Stability (Liver microsomes): Stable; Kp [7]: 7.4; IC50 (Cytochrome P450 3A4): 66200 nM; inhibition at 10 µM (hERG (KCNH2) [3]): 34%; IC50 (Cytochrome P450 2D6): > 100000 nM; Stability (Liver): Stable
OC1CCN([C@H]2CC[C@@H](c3ccc(OCCCN4CCCCC4)cc3)CC2)CC1 | – | – | – | 0.92 nM | – | – | –
OC1CCN([C@H]2CC[C@H](c3ccc(OCCCN4CCCCC4)cc3)CC2)CC1 | 3.3% | 15.7% | 3.4% | 0.57 nM | – | – | –
c1ccc2c(c1)CN([C@H]1CC[C@@H](c3ccc(OCCCN4CCCCC4)cc3)CC1)C2 | – | – | – | 0.41 nM | – | – | –
c1ccc2c(c1)CN([C@H]1CC[C@H](c3ccc(OCCCN4CCCCC4)cc3)CC1)C2 | 8.9% | 21.9% | 25.1% | 0.17 nM | 1.4 nM | – | –
c1ccc(CN[C@H]2CC[C@@H](c3ccc(OCCCN4CCCCC4)cc3)CC2)cc1 | – | – | – | 0.29 nM | – | – | –
c1ccc(CN[C@H]2CC[C@H](c3ccc(OCCCN4CCCCC4)cc3)CC2)cc1 | 39.9% | 20% | 47.8% | 0.26 nM | 2.1 nM | 1000 nM | –
CCCCN[C@H]1CC[C@@H](c2ccc(OCCCN3CCCCC3)cc2)CC1 | 25.4% | 2.9% | 53.9% | 0.53 nM | – | 1000 nM | –
CCCCN[C@H]1CC[C@H](c2ccc(OCCCN3CCCCC3)cc2)CC1 | 26.6% | -8.9% | 54.7% | 0.64 nM | – | 1000 nM | –
CN[C@H]1CC[C@H](c2ccc(OCCCN3CCCCC3)cc2)CC1 | – | – | – | 3.2 nM | – | – | –
CN([C@H]1CC[C@H](c2ccc(OCCCN3CCCCC3)cc2)CC1)S(=O)(=O)c1ccccc1 | – | – | – | 5.5 nM | – | – | –
c1cc(OCCCN2CCCCC2)ccc1CN1CCCCC1 [JNJ-5207852] | – | – | – | – | – | – | Tmax [8]: 3 h; AUC(0-t) at 3 h [9]: 1100 ng·h/mL; Tmax [10]: 0.5 h; AUC(0-t) at 3 h [11]: 1040 ng·h/mL
